# Diaph act CS: activates diaphorase or chemically reduces, flagging diaphorase assay artifacts. Diaphorase/resazurin coupled assay, resorufin fluorescence, 16 min; active compounds read high; 1 = vehicle wells, 0 = NADH-free wells. activation factor at 20 µM. 190,000 compounds, 0.005% hits. AID 1229;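 active means diaphorase activity raised at least twofold by the compound at 20 µM; inactive means activation factor below 2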
#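 Assay system: Purified diaphorase enzyme from Clostridium kluyveri | Amount: Enzyme 0.07 U/mL final | Dosing: Compound 20 µM once, DMSO 1% | Timing: 16 min reaction at room temperature | Detection: Fluorescence, excitation 544 nm and emission 590 nm | Evaluation: Higher resorufin formation from activation or reduction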
# PMI act hi M6P: activators of human phosphomannose isomerase at near-saturating mannose 6-phosphate | P34949 | coupled PMI enzyme assay, resazurin fluorescence, 20 min; active compounds read high; 1 = untreated enzyme, 0 = substrate-free blank | activation factor at 20 µM | 190,000 compounds, 0.34% hits | AID 1216;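 active means activation factor of 2 or more at 20 µM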
# Target sequence (P34949 whole entry, looked up): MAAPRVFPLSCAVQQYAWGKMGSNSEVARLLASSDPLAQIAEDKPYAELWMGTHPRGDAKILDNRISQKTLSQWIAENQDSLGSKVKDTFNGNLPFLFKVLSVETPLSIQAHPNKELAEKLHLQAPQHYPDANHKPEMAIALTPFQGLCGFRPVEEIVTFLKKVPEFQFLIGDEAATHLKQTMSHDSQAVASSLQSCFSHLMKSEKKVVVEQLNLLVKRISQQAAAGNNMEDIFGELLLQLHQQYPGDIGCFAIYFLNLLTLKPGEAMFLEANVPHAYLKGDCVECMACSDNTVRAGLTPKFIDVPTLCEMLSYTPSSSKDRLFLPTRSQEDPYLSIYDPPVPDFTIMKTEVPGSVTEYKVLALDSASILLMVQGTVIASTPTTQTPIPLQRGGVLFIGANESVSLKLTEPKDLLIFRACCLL
#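 Test system: Human PMI in coupled enzyme assay | Input: 15 ng/mL PMI | Medium: HEPES-buffered pH 7.4 with magnesium and detergent | Compound: One concentration, 20 µM, in 1% DMSO | Incubation: Enzyme reaction with compound 20 min at room temperature | Detection: Diaphorase-driven resazurin-to-resorufin fluorescence, excitation 544, emission 590 nm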
# Redox H2O2 prof: compounds producing H2O2 with reducing agent – biochemical, NIH compound library profiling, artefact control for MLSCN library redox annotation, primary screen; DTT-dependent redox cycling H2O2, phenol red/HRP absorbance; 100% = 100 µM peroxide control, 0% = buffer; activation, % at 10 µM; 200,000 compounds, 0.03% hits; AID 878;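 active means activation of at least 50% relative to the plate's high and low controls in the primary single-dose screen; inactive means activation below 50%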;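 further: compound incubated with DTT at 0.8 mM final as the reducing agent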
# Diaph inh CS: inhibits diaphorase or chemically oxidizes, flagging diaphorase assay artifacts; diaphorase resazurin-to-resorufin fluorescence, NADH, 16 min; bacterial (C. kluyveri) enzyme, not human; inhibition, % at 20 µM; 190,000 compounds, 0.69% hits; AID 1217;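 active means primary screen inhibition at 20 µM above a set limit, cut at about 50% in these data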;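 further: plate controls were DMSO with full reaction for no effect and wells lacking NADH for full effect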
#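 Test system: bacterial diaphorase enzyme (C. kluyveri); Quantity: 0.14 U/mL diaphorase, enzyme working solution; Times: reaction incubation of 16 min at room temperature; Measured by: fluorescence of resorufin formed from resazurin, Ex 544/Em 590 nm; Benchmarks: positive control minus NADH, DMSO neutral control.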
# PMI activator: activators of human phosphomannose isomerase. purified human PMI, coupled resazurin fluorescence, 20 min; active compounds read high; 1 = vehicle control, 0 substrate-free wells. activation factor at 20 µM. 190,000 compounds, 0.005% hits;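 active means activation factor of 2 or more at 20 µM, relative to plate controls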
# G6PDH counter: L. mesenteroides G6PDH inhibition counter-screen; Purified L. mesenteroides G6PDH, diaphorase/resazurin coupled fluorescence, 45 min; inhibition, % at 5 µM; 200,000 compounds, 0.12% hits; in the data active means inhibition above about 50%
# * marks the source's active call; other numbers are inactive results; . = not tested or not shown. The list is not random: actives were taken first. Their share in the collection is about 1.1%.
SMILES,Diaph act CS,PMI act hi M6P,Redox H2O2 prof,Diaph inh CS,PMI activator,G6PDH counter
CS(=O)(=O)N(CC(=O)NCc1ccco1)c1ccc(OCc2ccccc2)cc1,0.9,0.9,0,9,0.9,10
COc1ccccc1S(=O)(=O)Nc1ccc2cn[nH]c2c1,0.9,0.9,0,9,1,5
COc1ccc(-c2csc(NC(=O)c3cc(=O)c4ccccc4o3)n2)cc1OC,1,1.1,-3,0,1.1,-8
O=[N+]([O-])c1ccc(Cl)c(C2Nc3cccc4cccc(c34)N2)c1,0.4,0.4,-5,57*,0.6,7
C(=Nc1cccc2c(N=Cc3ccco3)cccc12)c1ccco1,0.2,0.2,-2,81*,0.2,11
CCOC(=O)N1CCN(C(=O)c2ccc(-n3c(=S)[nH]c4ccccc4c3=O)cc2)CC1,0.7,1,0,28,1.2,2
c1cc2c3c(cccc3c1)C(N1CCCCC1)=N2,0.6,0.4,0,43,0.7,52*
CC(C)CC(C(=O)Nc1ccc2c(c1)OCCO2)N1C(=O)c2ccccc2C1=O (configuration not stated),1,1,-1,-1,1.1,14
CC(=O)Nc1ccc(NC(=O)CC2Nc3cccc4cccc(c34)NC2=O)cc1 (configuration not stated),0.2,1.1,-2,77*,1,26
Cc1c(N=c2scc(-c3ccccc3)n2C)c(=O)n(-c2ccccc2)n1C,0.9,1.1,-1,6,1.2,4
O=C(CCc1nnc(CCCc2ccccc2)o1)NC(C1CC1)C1CC1,.,.,-1,.,.,9
CCCNC1=C(N(C(C)=O)c2cccc(F)c2)C(=O)c2ccccc2C1=O,0.7,0.4,0,34,0.7,52*
O=c1c2oc3ccccc3c2[nH]c(=S)n1-c1ccccc1,0.3,0.8,0,66*,0.9,-35
Cc1cc(C(=O)Nc2nc(-c3ccccn3)cs2)ccc1[N+](=O)[O-],0.8,2.4*,-1,16,1.8,9
Oc1ccc(C=Nc2cccc3ncccc23)c(O)c1,0.5,0.6,4,45,0.5,-40
CC/C(=N/Nc1ccccc1)c1cnnc(-c2ccccc2)n1,1.1,2.9*,-1,-5,1.9,-2
Cn1c(=O)c2cn3c(c2n(C)c1=O)C(c1ccccc1)CC(c1ccccc1)=N3 (configuration not stated),0.8,2*,-4,16,1.5,-16
COc1ccc(Cl)cc1NC(=O)C(C)N(C)Cc1cccc(Cl)c1Cl (configuration not stated),0.8,0.9,0,25,0.8,0
Nc1[nH]n2c(=O)cc(-c3ccccc3)nc2c1N=Nc1ccc2c(c1)OCO2,0.3,0.7,0,68*,0.7,24
Cc1ccc(-n2c(=S)[nH]c3c(oc4ccccc43)c2=O)cc1,0.3,1.1,0,66*,1,14
Cc1ccc(S(=O)(=O)NCC(=O)NCC(=O)OCC(=O)N2CC(=O)Nc3ccccc32)cc1C,1,0.9,-1,0,0.9,1
Cc1c(C(=O)c2ccc(Cl)cc2[N+](=O)[O-])c2ccccn2c1CCC#N,0.4,0.5,0,64*,0.6,-1
Nc1[nH]nc2nc(N3CCCC3)nc(-c3ccccc3)c12,1,1,0,-3,1,1
CC(=O)c1c(O)c2ccccc2n(C)c1=O,0.8,0.9,1,22,0.9,6
O=C(CCn1c(=O)oc2ccccc21)N(Cc1ccccc1)c1ccccc1,0.3,0.9,1,69*,0.9,7
SMILES,Diaph act CS,PMI act hi M6P,Redox H2O2 prof,Diaph inh CS,PMI activator,G6PDH counter
CCCCCCCCCCCCCCCC[n+]1cccc(C(=O)N(CC)CC)c1,2*,1.1,0,-95,1,-6
O=c1sc(/C=N/Nc2ccccc2)c(Cl)n1Cc1ccccc1,0.8,2.1*,1,21,1.4,6
O=C(Nc1cccc(C(F)(F)F)c1)c1ccc2nc(-c3ccco3)c(-c3ccco3)nc2c1,0.8,1.1,1,24,1,11
Cc1ccccc1NC(=O)c1snc2c(=O)[nH]cnc12,1,1,-1,4,1,2
COc1cc(C(=O)NNC(=O)c2ccc(NC(=O)C(C)(C)C)cc2)cc(OC)c1OC,.,.,0,.,.,14
O=C(NC1CCCCC1)C(c1ccc(O)c(O)c1)N(C(=O)Cn1nnc2ccccc21)c1cccc(O)c1 (configuration not stated),0.4,0.8,3,56*,0.5,17
COCc1ccc(O)c2ncccc12,0.7,0.8,0,30,0.8,44
COc1cccc(CNc2ccc(N3CCCCC3)cc2)c1OC,0.4,0.4,0,60*,0.3,13
Cc1nonc1OCCn1c([N+](=O)[O-])cnc1C,0.9,0.9,-1,9,0.9,8
Cc1ccc(S(=O)(=O)NC2CCCCC2)c(C)c1NS(C)(=O)=O,1,1.1,0,4,1.1,2
O=C1C(=O)c2c(C(=O)c3ccccc3)coc2-c2ccccc21,0.4,0.4,0,62*,0.3,61*
Cc1ccc2c(c1)N/C(=C(\C=C(/Cl)[N+](=O)[O-])[N+](=O)[O-])N2,0.3,0.9,-1,75*,1.1,26
CCOc1cc(CNc2ccc(N3CCCC3)cc2)cc(Cl)c1OC,0.3,0.3,0,68*,0.2,10
CCSc1nc2[nH]ncc2c(=O)[nH]1,0.9,1,0,8,1,3
COc1cccc(C2CC(=O)N3CN(c4cccc(Cl)c4C)CSC3=C2C#N)c1OC (configuration not stated),0.5,1,-2,51*,0.6,8
COc1cccc(CSc2nc3cc4c(cc3cc2C)OCCO4)c1,0.8,0.9,0,16,0.9,-19
COc1ccc(NC2=NC(=S)N(c3ccccc3C)C23CCCCC3)cc1,0.9,0.9,-14,13,0.9,0
Cn1c(/C=C(\C#N)C(N)=S)ccc1-c1ccc(Br)cc1,0.9,1.1,0,12,1.1,-7
O=S1(=O)C=C(SCc2ccc(F)cc2)Nc2ccccc21,0.9,0.9,-1,12,1,1
CSC(=NCc1cccnc1)NS(=O)(=O)c1cccs1,0.3,0.7,1,74*,0.6,2
c1ccc2c(Cn3ccnc3)c[nH]c2c1,0.9,0.9,1,12,0.9,3
O=C(O)c1ccc(N/N=C/c2cccc(F)c2)cc1,1,2.9*,0,-3,1.9,0

# Screening results deposited in PubChem by several laboratories.
